# MrgX1 antag: antagonists of human MrgX1 receptor | Q96LB2 | MRGX1-HEK293 calcium flux, Fluo-4, BAM8-22 antagonism; hits give low values | B-score at 10 µM | 310,000 compounds, 1.3% hits | AID 588676;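 active = calcium-response B-score plate-corrected more than 3 library SD below zero, starting fluorescence within 5 deviations, no agonist response on first addition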;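 also: peak minus trough fluorescence over baseline after final BAM8-22 challenge near maximal dose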
# MrgX1 allo act: human MrgX1 positive allosteric modulation, primary screen | MrgX1-HEK293, Fluo-4 calcium flux, FDSS; hits give high values | 310,000 compounds, 0.63% hits | B-score at 10 µM;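 active = plate-corrected calcium response at least 3 library SD above typical, normal starting fluorescence, not activating the receptor alone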;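 also: compound read alongside a low EC10 to EC30 dose of BAM8-22 agonist; peak minus trough fluorescence over baseline measured at the second addition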
# RGS4 inh: human RGS4 inhibition; B-score at 10 µM; HEK293 M3R/RGS4 inducible, Fluo-4 calcium flux; hits give high values; triggered by carbachol at its EC20; 310,000 compounds, 0.45% hits; AID 463165; P49798;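 active = B-score, a plate-corrected calcium signal, over three deviations above library mean, with baseline fluorescence within five deviations of library mean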;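 also: RGS4 expression induced by doxycycline in cells with stable M3 receptor; B-score is computed from the integrated fluorescence ratio over baseline after carbachol; higher B-score means a larger calcium signal and so more RGS4 inhibition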
# Target sequence (P49798 whole entry, looked up): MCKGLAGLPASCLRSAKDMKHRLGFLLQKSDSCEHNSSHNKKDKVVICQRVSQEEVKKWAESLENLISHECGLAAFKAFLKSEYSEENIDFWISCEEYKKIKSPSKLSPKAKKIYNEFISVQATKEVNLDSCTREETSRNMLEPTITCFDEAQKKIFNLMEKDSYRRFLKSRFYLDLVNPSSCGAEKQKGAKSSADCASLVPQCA
# Lipid droplet: hepatic lipid droplet formation modulation; AML12 mouse hepatocytes, oleate lipid droplets, BODIPY imaging; inhibition, % at 6.5 µM; 240,000 compounds, 0.4% hits; AID 1656;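 active = lipid droplet intensity inhibited by at least 50%, with more than 500 cells counted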
#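 Assay system: AML12 hepatocytes (mouse) / Also added: 100 µM oleic acid challenge / Times: overnight treatment with compound plus oleate / Detection: high-content imaging of BODIPY-stained droplets and DAPI nuclei / Evaluation: % inhibition of lipid droplet signal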
# RGS4 act: RGS4 potentiation or activation. HEK293 M3R/inducible RGS4, carbachol calcium flux Fluo4; hits give low values. B-score at 10 µM. 310,000 compounds, 0.92% hits;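 active = B-score of the integrated calcium signal more than 4 SD below the library mean, with starting fluorescence not abnormally high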;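 also: negative B-score means reduced calcium response which marks RGS4 activation or potentiation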
#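 Material: Inducible-RGS4 HEK293 cells carrying M3 receptor; also added: carbachol at ECmax as muscarinic agonist stimulus; incubation: compound preincubation 20 min at room temperature before agonist; signal: Fluo4-AM (2 µM) calcium-flux fluorescence, kinetic read; measure: integrated calcium ratio converted to B score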
# MrgX1 agonist: activates human MrgX1 receptor signaling; B-score at 10 µM; AID 588627; Q96LB2; 310,000 compounds, 0.44% hits; MrgX1-HEK293 cells, Fluo-4 calcium fluorescence, agonist mode; hits give high values;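 active = calcium response B-score plate-corrected fluorescence ratio at least 3 library SD, with starting fluorescence B-score inside 5 SD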
#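 Material: MrgX1-expressing HEK293 cells; input: 15,000 cells per well; doses: test compound given as first of three sequential additions; schedule: overnight plating before 1 h dye loading; technique: Fluo-4 NW calcium-flux fluorescence, kinetic read; evaluation: baseline-normalised fluorescence change ratio, B-scored; control set: plate-wise positive and negative controls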
# RGS4 inh valid: RGS4 inhibitor validation; shares compounds with RGS4 inh; HEK293 M3R/RGS4, carbachol calcium Fluo-4 fluorescence; carbachol added at its EC20; 0 = buffer wells, 100 = carbachol control; calcium response, % at 10 µM; 1,700 compounds, 65% hits;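 active = duplicate-averaged calcium response above the buffer-only control mean plus 5 SD of those controls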;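 also: integrated fluorescence ratio F max minus min over baseline F0; higher response in RGS4-induced cells means RGS4 inhibition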
# M3R Ca ctr: checks RGS4 inhibitor effects in non-induced HEK293 M3R cells; 1,900 compounds, 20% hits; activity (percent), % at 10 µM; AID 493000; shares compounds with RGS4 inh; carbachol calcium Fluo-4; submaximal (EC20) carbachol stimulus; buffer wells 0%, carbachol control wells 100%; call rule not given here;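 also: RGS4 induction absent so cells express M3R without RGS4; higher means more calcium signal and flags a non-specific hit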
# M3R basal Ca ctr: signal in non-induced cells without carbachol, RGS4 inhibitor counter-screen; HEK293 M3R/RGS4 non-induced, Fluo-4 calcium, no carbachol; normalised: buffer wells 0%, carbachol wells 100%; AID 493001; calcium response (agonist-mode artifact), % at 10 µM; shares compounds with RGS4 inh; 1,900 compounds, 22% hits;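 active = duplicate-averaged calcium rise in uninduced cells above buffer wells' mean plus 5 SD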
# * marks the source's active call; other numbers are inactive results; i = inactive; · = no result given. In the library only some 3.8% were active in any assay of this set; here they are far more common.
SMILES,MrgX1 antag,MrgX1 allo act,RGS4 inh,Lipid droplet,RGS4 act,MrgX1 agonist,RGS4 inh valid,M3R Ca ctr,M3R basal Ca ctr
O=[N+]([O-])c1ccc(Cl)c(S(=O)(=O)Nc2ccc(-c3ccc(N4CCCC4)nn3)cc2)c1,i,i,i,·,i,i,·,·,·
CCCc1nnc2n1N=C(c1ccc(OC)c(OC)c1)CS2,i,i,7.4*,13,i,i,12%*,28%*,i
CCN(CC)CCN(Cc1cc2cc3c(cc2[nH]c1=O)OCO3)C(=S)NCCCOC,i,i,i,-14,i,i,·,·,·
CC(C)C(NC(=O)c1ccccc1)C(=O)N/N=C\c1ccco1 (stereo not drawn),i,i,i,13,i,i,·,·,·
COc1cccc(CN2CC(C(=O)N(C)CC3CCOCC3)CCC2=O)c1 (stereo not drawn),i,i,i,-4,i,i,·,·,·
CCOc1ccc(/C(O)=C2/C(=O)C(=O)N(c3nc(C)c(C)s3)C2c2ccco2)cc1 (stereo not drawn),i,i,i,·,i,i,·,i,i
C=CCn1cc(C(=O)N2CCN(C)CC2)c(=O)c2cc(S(=O)(=O)N(CC)CC)ccc21,i,i,i,0,i,i,·,·,·
COC(=O)c1ccc(C2=NOC(C)(c3sc(-c4ccccc4)nc3C)C2)cc1 (stereo not drawn),i,i,i,20,i,i,·,·,·
O=C(CN(Cc1ccc(Cl)cc1)C(=O)CNS(=O)(=O)c1ccccc1)NCC1CCCO1 (stereo not drawn),i,i,i,7,i,i,·,·,·
CCOc1cccc(-c2c(C(=O)N/N=C/c3cccs3)nnn2-c2nonc2N)c1,i,i,5.6*,-4,i,i,30%*,i,i
O=C(O)Cc1coc2ccc3ccccc3c12,i,i,i,25,i,i,·,·,·
O=C(Nc1ccc(S(=O)(=O)Nc2cnc3ccccc3n2)cc1)c1ccc(Cl)c([N+](=O)[O-])c1,i,17*,8.9*,1,i,i,14%*,56%*,i
O=C(CCl)Nc1nc(-c2ccco2)c(-c2ccco2)s1,i,i,5.8*,1,i,i,i,i,i
Cc1nc2c(=O)n(C)c(=O)n(C)c2nc1Cl,i,i,12*,-26,i,i,36%*,i,i
CCCCC1=CC2=C(c3ccco3)C(=O)C(C)(OC(=O)c3ccc(OC)cc3)C(=O)C2=CN1CC1CC1 (stereo not drawn),i,i,i,-13,i,i,i,i,i
COc1ccc(Nc2nc(N3CCCCC3)nc(N3CCCCC3)n2)c(OC)c1,i,i,5.5*,·,i,i,9.0%*,i,i
CC(C)(C)c1cc(N2CCOCC2)n2ncc(-c3ccccc3)c2n1,i,i,i,·,i,i,i,i,i
Cc1noc(NS(=O)(=O)c2ccc(N/C=C\C(=O)c3ccncc3)cc2)c1C,i,i,i,·,i,i,·,i,i
O=C(NCCc1ccccc1)C(=O)NCCC1CCCCN1S(=O)(=O)c1ccccc1 (stereo not drawn),i,i,i,·,i,i,·,·,·
Cc1[nH]nc(-c2ccc(O)cc2O)c1-c1ccc(Cl)cc1,i,i,28*,·,i,i,54%*,i,32%*

# Bioassay records as filed in PubChem BioAssay.
